ChEMBL document CHEMBL3351863, “Optimization of 2-phenyl-pyrimidine-4-carboxamides towards potent, orally bioavailable and selective P2Y(12) antagonists for inhibition of platelet aggregation” (Bioorg Med Chem Lett, 2014)

How the values were obtained:
Platelet [1] = assay: Inhibition of ADP-induced platelet aggregation in human platelet rich plasma assessed as remaining activity at 100 nM by in-vitro light transmission aggregometry assay; type: functional
How it was run: (§1)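 Light transmission aggregometry in human platelet-rich plasma; compound incubated, aggregation triggered with 3 µM ADP; remaining activity (RA) recorded at a single compound level (1000, 500 or 100 nM).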

Liver microsome [2] = assay: Metabolic stability assay in human liver microsomes assessed as parent drug disappearance at 1 uM after 20 mins by HPLC and mass spectrometry method; type: ADME
Cytochrome P450 2C9 = Cytochrome P450 2C9 (Homo sapiens, UniProt P11712); assay: Inhibition of CYP2C9 in human liver microsomes assessed as reduction in diclofenac 4'-hydroxylation; type: ADME
Platelet [3] = assay: Inhibition of ADP-induced platelet aggregation in human platelet rich plasma assessed as remaining activity at 500 nM by in-vitro light transmission aggregometry assay; type: functional; how it was run: as §1
[4] = Solubility in basic pH; type: physicochemical
Cytochrome P450 3A4 [5] = target: T1, Cytochrome P450 3A4 (Homo sapiens, UniProt P08684); assay: Inhibition of CYP3A4 in human liver microsomes assessed as reduction in testosterone 6beta-hydroxylation; type: ADME
Cytochrome P450 2D6 = Cytochrome P450 2D6 (Homo sapiens, UniProt P10635); assay: Inhibition of CYP2D6 in human liver microsomes assessed as reduction in dextromethorphan-O demethylation; type: ADME
Platelet [6] = assay: Inhibition of ADP-induced platelet aggregation in human platelet rich plasma by in-vitro light transmission aggregometry assay; type: functional
How it was run: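 Human platelet-rich plasma incubated with compound, aggregation induced by 3 µM ADP and read by light transmission aggregometry; IC₅₀ derived from concentration–response curve.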

[7] = Solubility in neutral pH; type: physicochemical
P2Y purinoceptor 12 = P2Y purinoceptor 12 (Homo sapiens, UniProt Q9H244); assay: Displacement of [3H]-2-methyl-thio-adenosine 5'-diphosphate from human recombinant P2Y12 expressed in CHO cell membranes by scintillation counting method
How it was run: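 CHO cells expressing recombinant P2Y₁₂ receptors, incubated with tritium-labeled 2-methyl-thio-adenosine 5'-diphosphate plus test compound; IC₅₀ from displacement curves, each point in triplicate; reference compound run with every compound set, and set re-analyzed if its IC₅₀ fell outside pre-set 95% confidence interval.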

Liver microsome [8] = assay: Metabolic stability assay in rat liver microsomes assessed as parent drug disappearance at 1 uM after 20 mins by HPLC and mass spectrometry method; type: ADME
[9] = target: Voltage-gated inwardly rectifying potassium channel KCNH2 (Homo sapiens, UniProt Q12809); assay: Inhibition of human ERG expressed in HEK cells by patch-clamp assay; type: cell-based; settings: hek293
[10] = Potency shift, ratio of IC50 for inhibition of ADP-induced platelet aggregation in human platelet rich plasma to IC50 for displacement of [3H]-2-methyl-thio-adenosine 5'-diphosphate from human recombinant P2Y12 expressed in CHO cell membranes
Cytochrome P450 3A4 [11] = target: T1, Cytochrome P450 3A4; assay: Inhibition of CYP3A4 in human liver microsomes assessed as reduction in midazolam 1'-hydroxylation; type: ADME
Platelet [12] = assay: Inhibition of ADP-induced platelet aggregation in human platelet rich plasma assessed as remaining activity at 1000 nM by in-vitro light transmission aggregometry assay; type: functional; how it was run: as §1

P2Y purinoceptor 12, sequence (Q9H244 whole entry): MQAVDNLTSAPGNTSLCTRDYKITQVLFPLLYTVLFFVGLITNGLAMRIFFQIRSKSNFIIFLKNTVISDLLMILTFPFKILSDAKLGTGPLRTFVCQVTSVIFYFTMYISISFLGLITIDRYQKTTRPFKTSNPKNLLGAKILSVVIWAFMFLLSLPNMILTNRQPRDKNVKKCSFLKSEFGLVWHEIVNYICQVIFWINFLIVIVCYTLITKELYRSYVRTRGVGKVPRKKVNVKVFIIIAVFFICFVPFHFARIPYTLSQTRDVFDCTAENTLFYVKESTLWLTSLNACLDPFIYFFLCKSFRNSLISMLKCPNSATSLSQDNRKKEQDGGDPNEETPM
Cytochrome P450 2D6, sequence (P10635 whole entry): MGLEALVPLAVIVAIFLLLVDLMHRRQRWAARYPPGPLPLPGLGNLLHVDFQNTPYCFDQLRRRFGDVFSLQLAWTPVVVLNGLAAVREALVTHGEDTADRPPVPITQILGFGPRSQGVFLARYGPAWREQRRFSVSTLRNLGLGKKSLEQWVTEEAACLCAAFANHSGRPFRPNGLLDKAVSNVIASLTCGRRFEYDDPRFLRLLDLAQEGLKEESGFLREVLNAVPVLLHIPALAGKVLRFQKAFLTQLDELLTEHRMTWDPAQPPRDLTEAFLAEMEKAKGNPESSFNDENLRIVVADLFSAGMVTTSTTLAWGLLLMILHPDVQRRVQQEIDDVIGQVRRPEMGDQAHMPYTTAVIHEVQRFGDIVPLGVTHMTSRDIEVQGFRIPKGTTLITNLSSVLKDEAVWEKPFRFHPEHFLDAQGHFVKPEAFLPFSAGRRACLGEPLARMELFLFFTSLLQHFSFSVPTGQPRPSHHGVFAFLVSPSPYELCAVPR
Voltage-gated inwardly rectifying potassium channel KCNH2, sequence (Q12809 whole entry): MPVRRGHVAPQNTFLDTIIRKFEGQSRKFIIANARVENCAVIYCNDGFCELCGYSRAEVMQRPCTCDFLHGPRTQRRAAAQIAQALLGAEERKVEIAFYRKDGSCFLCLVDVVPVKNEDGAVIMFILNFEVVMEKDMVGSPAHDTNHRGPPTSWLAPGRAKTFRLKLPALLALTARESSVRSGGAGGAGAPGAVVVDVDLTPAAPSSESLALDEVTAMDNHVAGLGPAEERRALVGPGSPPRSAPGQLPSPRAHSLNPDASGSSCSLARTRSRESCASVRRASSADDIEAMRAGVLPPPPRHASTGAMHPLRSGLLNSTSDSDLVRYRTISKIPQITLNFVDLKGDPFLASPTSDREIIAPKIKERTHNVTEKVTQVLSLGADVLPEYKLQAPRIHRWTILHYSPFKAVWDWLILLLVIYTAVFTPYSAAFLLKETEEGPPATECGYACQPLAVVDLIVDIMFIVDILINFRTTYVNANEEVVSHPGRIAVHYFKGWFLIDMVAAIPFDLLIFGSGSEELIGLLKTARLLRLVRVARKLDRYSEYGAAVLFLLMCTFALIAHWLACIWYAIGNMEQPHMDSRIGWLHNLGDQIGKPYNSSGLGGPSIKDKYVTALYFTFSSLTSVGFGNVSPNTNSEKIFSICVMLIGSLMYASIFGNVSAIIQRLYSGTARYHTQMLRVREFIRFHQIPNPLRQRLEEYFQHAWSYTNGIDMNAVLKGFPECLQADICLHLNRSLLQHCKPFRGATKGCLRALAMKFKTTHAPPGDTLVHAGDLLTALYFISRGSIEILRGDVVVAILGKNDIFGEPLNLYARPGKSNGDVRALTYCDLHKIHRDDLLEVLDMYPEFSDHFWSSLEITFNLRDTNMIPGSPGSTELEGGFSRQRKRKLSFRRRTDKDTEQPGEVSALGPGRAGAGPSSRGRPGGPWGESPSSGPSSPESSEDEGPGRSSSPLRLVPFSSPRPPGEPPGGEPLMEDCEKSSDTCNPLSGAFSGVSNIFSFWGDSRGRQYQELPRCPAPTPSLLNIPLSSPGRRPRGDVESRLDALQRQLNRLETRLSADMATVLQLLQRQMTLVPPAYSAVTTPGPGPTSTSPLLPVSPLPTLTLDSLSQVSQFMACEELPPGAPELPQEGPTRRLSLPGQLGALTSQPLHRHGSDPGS
T1 sequence (P08684 whole entry): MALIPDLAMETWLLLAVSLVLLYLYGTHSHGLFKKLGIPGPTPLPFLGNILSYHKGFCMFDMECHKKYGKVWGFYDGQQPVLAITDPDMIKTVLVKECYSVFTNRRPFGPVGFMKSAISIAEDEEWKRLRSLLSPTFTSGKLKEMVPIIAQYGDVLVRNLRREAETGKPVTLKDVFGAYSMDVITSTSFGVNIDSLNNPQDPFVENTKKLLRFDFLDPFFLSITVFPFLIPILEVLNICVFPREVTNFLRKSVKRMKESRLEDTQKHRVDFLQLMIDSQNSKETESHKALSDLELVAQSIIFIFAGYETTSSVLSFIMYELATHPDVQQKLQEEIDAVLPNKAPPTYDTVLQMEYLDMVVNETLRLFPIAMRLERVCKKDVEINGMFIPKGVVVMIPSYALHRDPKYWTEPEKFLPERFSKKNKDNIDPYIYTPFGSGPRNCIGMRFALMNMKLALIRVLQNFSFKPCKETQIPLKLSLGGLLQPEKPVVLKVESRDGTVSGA
Cytochrome P450 2C9, sequence (P11712 whole entry): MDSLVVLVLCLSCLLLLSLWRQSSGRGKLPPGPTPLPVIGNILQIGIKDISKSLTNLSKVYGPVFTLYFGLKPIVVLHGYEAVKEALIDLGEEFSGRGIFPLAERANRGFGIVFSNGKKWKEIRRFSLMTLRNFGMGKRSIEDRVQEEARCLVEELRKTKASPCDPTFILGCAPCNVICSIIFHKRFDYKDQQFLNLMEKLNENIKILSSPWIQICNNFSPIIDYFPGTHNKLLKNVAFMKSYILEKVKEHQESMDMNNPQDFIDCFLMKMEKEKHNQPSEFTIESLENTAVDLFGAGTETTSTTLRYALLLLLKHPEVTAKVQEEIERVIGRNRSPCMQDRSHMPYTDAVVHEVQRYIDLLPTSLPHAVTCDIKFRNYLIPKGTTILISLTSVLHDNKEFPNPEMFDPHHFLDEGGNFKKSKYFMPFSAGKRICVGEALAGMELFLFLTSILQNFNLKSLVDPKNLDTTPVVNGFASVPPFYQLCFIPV

| Stability (Liver microsome [2]) | inhibition (INH) (Cytochrome P450 2C9) | solubility [4] | inhibition (INH) (Cytochrome P450 3A4 [5]) | inhibition (INH) (Cytochrome P450 2D6) | IC50 (Platelet [6]; Homo sapiens, Platelet, Plasma) | solubility [7] | IC50 (P2Y purinoceptor 12) | Stability (Liver microsome [8]) | inhibition (INH) (Cytochrome P450 3A4 [11]) | IC50 (Platelet [6]; platelet) | Structure (SMILES) | Activity (Platelet [1]) | Activity (Platelet [3]) | inhibition (INH) [9] | Ratio IC50 [10] | Activity (Platelet [12]) |
| --- | --- | --- | --- | --- | --- | --- | --- | --- | --- | --- | --- | --- | --- | --- | --- | --- |
| Stable | Not Active | soluble | Not Active | Not Active | 121 nM | soluble | 21 nM | Stable | Not Active | – | CCOC(=O)N1CCN(C(=O)[C@H](CCC(=O)O)NC(=O)c2cc(C(C)(C)CO)nc(-c3ccccc3)n2)CC1 | <70% | <30% | Not Active | 5.8 | – |
| Stable | Not Active | soluble | Not Active | Not Active | – | soluble | 39 nM | Stable | Not Active | 192 nM | CCOC(=O)N1CCN(C(=O)[C@H](CCC(=O)O)NC(=O)c2cc([C@H]3C[C@@H]3COC)nc(-c3ccccc3)n2)CC1 (racemic) | <70% | <30% | Not Active | 4.9 | – |
| Stable | Not Active | soluble | Not Active | Not Active | – | soluble | 64 nM | Stable | Not Active | – | CCOC(=O)N1CCN(C(=O)[C@H](CCC(=O)O)NC(=O)c2cc(-c3ccccc3)nc(-c3ccccc3)n2)CC1 | – | >60% | Not Active | – | >30% |
| Stable | Not Active | soluble | Not Active | Not Active | – | soluble | 122 nM | Stable | Not Active | – | CCOC(=O)N1CCN(C(=O)[C@H](CCC(=O)O)NC(=O)c2cc(NCc3ccccc3)nc(-c3ccccc3)n2)CC1 | – | >60% | Not Active | – | >30% |
| Stable | Not Active | soluble | Not Active | Not Active | – | soluble | 219 nM | Stable | Not Active | – | CCOC(=O)N1CCN(C(=O)[C@H](CCC(=O)O)NC(=O)c2cc(NC(=O)C3CCCCC3)nc(-c3ccccc3)n2)CC1 | – | >60% | Not Active | – | >30% |
| Stable | Not Active | soluble | Not Active | Not Active | – | soluble | 53 nM | Stable | Not Active | – | CCOC(=O)N1CCN(C(=O)[C@H](CCC(=O)O)NC(=O)c2cc(-c3ccncc3)nc(-c3ccccc3)n2)CC1 | – | >60% | Not Active | – | >30% |
| Stable | Not Active | soluble | Not Active | Not Active | – | soluble | 142 nM | Stable | Not Active | – | CCOC(=O)N1CCN(C(=O)[C@H](CCC(=O)O)NC(=O)c2cc(NS(=O)(=O)CC)nc(-c3ccccc3)n2)CC1 | – | >60% | Not Active | – | >30% |
| Stable | Not Active | soluble | Not Active | Not Active | – | soluble | 178 nM | Stable | Not Active | – | CCOC(=O)N1CCN(C(=O)[C@H](CCC(=O)O)NC(=O)c2cc(NC(=O)c3ccccc3)nc(-c3ccccc3)n2)CC1 | – | >60% | Not Active | – | >30% |
| Stable | Not Active | soluble | Not Active | Not Active | – | soluble | 177 nM | Stable | Not Active | – | CCOC(=O)N1CCN(C(=O)[C@H](CCC(=O)O)NC(=O)c2cc(Nc3ccccc3)nc(-c3ccccc3)n2)CC1 | – | >60% | Not Active | – | >30% |
| Stable | Not Active | soluble | Not Active | Not Active | 71 nM | soluble | 23 nM | Stable | Not Active | – | CCOC(=O)N1CCN(C(=O)[C@H](CCC(=O)O)NC(=O)c2cc([C@H]3C[C@@H]3CO)nc(-c3ccccc3)n2)CC1 (racemic) | <70% | <30% | Not Active | 3.1 | – |
| Stable | Not Active | soluble | Not Active | Not Active | 99 nM | soluble | 52 nM | Stable | Not Active | – | CCOC(=O)N1CCN(C(=O)[C@H](CCC(=O)O)NC(=O)c2cc(N3CC[C@@H](O)C3)nc(-c3ccccc3)n2)CC1 | <70% | <30% | Not Active | 1.9 | – |
| Stable | Not Active | soluble | Not Active | Not Active | 86 nM | soluble | 76 nM | Stable | Not Active | – | CCOC(=O)N1CCN(C(=O)[C@H](CCC(=O)O)NC(=O)c2cc(N3CCC(N)C3)nc(-c3ccccc3)n2)CC1 (stereo partly drawn) | <70% | <30% | Not Active | 1.1 | – |
| Stable | Not Active | soluble | Not Active | Not Active | – | soluble | – | Stable | Not Active | – | CCOC(=O)N1CCN(C(=O)[C@H](CCC(=O)O)NC(=O)c2cc(-c3cn[nH]c3)nc(-c3ccccc3)n2)CC1 | – | >60% | Not Active | – | >30% |
| Stable | Not Active | soluble | Not Active | Not Active | 55 nM | soluble | 56 nM | Stable | Not Active | – | CCOC(=O)N1CCN(C(=O)[C@H](CCC(=O)O)NC(=O)c2cc(NC(C)CO)nc(-c3ccccc3)n2)CC1 (stereo partly drawn) | <70% | <30% | Not Active | 0.98 | – |
| Stable | Not Active | soluble | Not Active | Not Active | 73 nM | soluble | 21 nM | Stable | Not Active | – | CCOC(=O)N1CCN(C(=O)[C@H](CCC(=O)O)NC(=O)c2cc(N3CCCC(O)C3)nc(-c3ccccc3)n2)CC1 (stereo partly drawn) | <70% | <30% | Not Active | 3.5 | – |
